In brackets after ≈: the same amount, converted by molar mass.

The test system of assay [1] is Bacteroides fragilis. Put plainly: In vitro antimicrobial activity against Bacteroides fragilis ATCC 25285. In kind it is functional. Summed up:
(§1)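 Anaerobe MIC by broth microdilution in Wilkins-Chalgren broth; inoculum 5 × 10^5 cfu/mL; 37 °C.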

For assay [2], the system named is Nakaseomyces glabratus. Put plainly: In vitro antimicrobial activity against Candida glabrata (1). In kind it is functional. Summed up: (§2)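 Candida: broth microdilution MIC in phosphate-buffered Yeast Nitrogen Base broth with glucose (1% w/v) and L-asparagine (0.15% w/v); inoculum about 10^4 cfu/mL; 37 °C, 20–24 h.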
Assay [3] concerns Candida albicans. Put plainly: In vitro antimicrobial activity against Candida albicans L145. In kind it is functional. Summed up: as §2
Assay [4] relates to Candida albicans. As to the kind of experiment: In vitro antimicrobial activity against Candida albicans (24). In kind it is functional. In short, it runs like this:
as §2

The subject of assay [5] is Candida. Put plainly: Minimum inhibition concentration for 50% inhibition against Candida species. In kind it is functional. In short, it runs like this: as §2
Assay [6] concerns Candida. Put plainly: Minimum inhibition concentration for 90% inhibition against Candida species. In kind it is functional. Summed up:
as §2

Assay [7] has as its system Candida tropicalis. Put plainly: In vitro antimicrobial activity against Candida tropicalis. In kind it is functional. Summed up: as §2
The subject of assay [8] is Enterococcus faecalis. Put plainly: In vitro antimicrobial activity against Enterococcus faecalis ATCC 7080. In kind it is functional. Summed up:
(§3)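 Broth microdilution MIC in Oxoid Iso-Sensitest broth; inoculum about 10^4 cfu/mL; 37 °C for 20–24 h.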

Assay [9] has as its system Gardnerella vaginalis. Put plainly: In vitro antimicrobial activity against Gardnerella vaginalis (MIC50). In kind it is functional. In short, it runs like this: (§4)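 Agar dilution MIC in Casman medium with 5% (v/v) whole and 0.15% (v/v) lysed rabbit blood; inoculum about 10^5 cfu; 48 h at 37 °C under N2-CO2-H2 (80:10:10).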
Assay [10] deals with Gardnerella vaginalis. As to the kind of experiment: In vitro antimicrobial activity against Gardnerella vaginalis (MIC90). In kind it is functional. Summed up:
as §4

In assay [11] the test system is Escherichia coli. Put plainly: In vitro antimicrobial activity against Escherichia coli L47. In kind it is functional. Summed up:
as §3

Assay [12] deals with Haemophilus influenzae. As to the kind of experiment: In vitro antimicrobial activity against Haemophilus influenza ATCC 19418. In kind it is functional. In short, it runs like this:
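Broth microdilution MIC in Brain Heart Infusion broth plus 1% (v/v) supplement C; inoculum about 10^4 cfu/mL; 37 °C.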

Assay [13] relates to Neisseria gonorrhoeae. As to the kind of experiment: In vitro antimicrobial activity against Neisseria gonorrhoeae L997. In kind it is functional. Summed up: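 Broth microdilution MIC in GC Base broth plus 1% (v/v) IsoVitaleX; inoculum about 10^4 cfu/mL; 37 °C.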
Assay [14] relates to Pseudomonas aeruginosa. Put plainly: In vitro antimicrobial activity against Pseudomonas aeruginosa ATCC 10145. In kind it is functional. Summed up: as §3
Assay [15] has as its system Cutibacterium acnes. As to the kind of experiment: In vitro antimicrobial activity against Propionibacterium acnes ATCC 6919. In kind it is functional. In short, it runs like this:
as §1

Assay [16] concerns Staphylococcus aureus. As to the kind of experiment: In vitro antimicrobial activity against Staphylococcus aureus L1 65 30% bovine serum. In kind it is functional. In short, it runs like this:
(§5)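 Broth microdilution MIC against S. aureus L165 in Iso-Sensitest broth, 37 °C, 20–24 h.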

The test system of assay [17] is Staphylococcus aureus. Put plainly: In vitro antimicrobial activity against Staphylococcus aureus L165. In kind it is functional. Summed up: as §3
The test system of assay [18] is Staphylococcus aureus. As to the kind of experiment: In viro antimicrobial activity against Staphylococcus aureus L165 10 x e+6 cfu/ml. In kind it is functional. Summed up: as §5
Assay [19] concerns Staphylococcus haemolyticus. As to the kind of experiment: In vitro antimicrobial activity against Staphylococcus haemolyticus L602. In kind it is functional. In short, it runs like this: as §3
Assay [20] relates to Streptococcus pneumoniae. Put plainly: In vitro antimicrobial activity against Streptococcus pneumoniae L44. In kind it is functional. In short, it runs like this:
(§6)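 Streptococci: broth microdilution MIC in Todd Hewitt broth; inoculum about 10^4 cfu/mL; 37 °C, 20–24 h.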

In assay [21] the test system is Streptococcus pyogenes. Put plainly: In vitro antimicrobial activity against Streptococcus pyogenes L49. In kind it is functional. In short, it runs like this: as §6
The subject of assay [22] is Trichomonas vaginalis. As to the kind of experiment: Antimicrobial activity against Trichomonas vaginalis. In kind it is functional. Summed up: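 Broth microdilution in Trichomonas Culture Medium Base plus 10% horse serum; about 10^5 cells/mL; 48 h at 37 °C under N2-CO2-H2; MIC read by microscopy for viable (motile) protozoa.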
For assay [23], the system named is Proteus vulgaris. Put plainly: In vitro antimicrobial activity against Proteus vulgaris ATCC881. In kind it is functional. Summed up:
as §3

Assay [24] has as its system Staphylococcus epidermidis. Put plainly: In vitro antimicrobial activity against Staphylococcus epidermidis ATCC 12228. In kind it is functional. In short, it runs like this:
as §3

In assay [25] the test system is Candida albicans. As to the kind of experiment: In vitro antimicrobial activity against Candida albicans(24). In kind it is functional. Summed up: as §2
The test system of assay [26] is Staphylococcus aureus. As to the kind of experiment: In viro antimicrobial activity against Staphylococcus aureus L16510 x e+6 cfu/ml. In kind it is functional. In short, it runs like this:
as §5

The test system of assay [27] is Candida tropicalis. As to the kind of experiment: In vitro antimicrobial activity against Candida tropicalis (2). In kind it is functional. In short, it runs like this:
as §2

The subject of assay [28] is Staphylococcus aureus. As to the kind of experiment: In vitro antimicrobial activity against Staphylococcus aureus L165 30% bovine serum. In kind it is functional. In short, it runs like this:
as §5

The subject of assay [29] is Trichophyton benhamiae. Put plainly: In vitro antimicrobial activity against Trichophyton mentagrophytes L364. In kind it is functional, Arthroderma benhamiae. In short, it runs like this: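 Broth microdilution MIC in YM broth; inoculum 1% (v/v) suspension of mycelia and conidia; 30 °C for 72 h.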
For assay [30], the system named is Candida albicans. As to the kind of experiment: Candida albicans L145. In kind it is functional. Summed up: as §2

As a reminder, the MIC50 is an inhibitory concentration at the 50% level, which refers to growth in some studies and to a panel of isolates in others. Usually MIC90 stands for an inhibitory concentration at the 90% level, which refers to growth in some studies and to a panel of isolates in others. Read a low MIC90 as higher susceptibility. `COC(=O)c1cc2cc3c(c(O)c2c(=O)o1)OC1(CC2=C(O1)C(=O)c1c(O)c(N)cc(O)c1C2=O)CC3O` (stereo not given): the MIC in assay [1] is 0.06 µg/mL (≈ 0.115 µM); in assay [2] it was 32 µg/mL (≈ 61.1 µM); in assay [3], 32 µg/mL (≈ 61.1 µM); in [4], 2 µg/mL (≈ 3.82 µM); in [7], 128 µg/mL (≈ 245 µM); in assay [8], 0.06 µg/mL (≈ 0.115 µM). Further, the MIC is greater than 128 µg/mL in assay [11]; 0.06 µg/mL (≈ 0.115 µM) in assay [12]; 0.03 µg/mL (≈ 0.0573 µM) in assay [13]; greater than 128 µg/mL in [14]; 0.008 µg/mL (≈ 0.0153 µM) in assay [15]; 1 µg/mL (≈ 1.91 µM) in assay [16]. In addition, the MIC in [17] came out at 0.03 µg/mL (≈ 0.0573 µM); in [18], 0.06 µg/mL (≈ 0.115 µM); in assay [19], 0.06 µg/mL (≈ 0.115 µM); in assay [20] it was 0.016 µg/mL (≈ 0.0306 µM); in assay [21] it was 0.03 µg/mL (≈ 0.0573 µM); in assay [22], 0.5 µg/mL (≈ 0.955 µM). The figures for the MIC in [23] and in assay [24] were greater than 128 µg/mL and 0.03 µg/mL (≈ 0.0573 µM), respectively. In addition, the results for the MIC50 in assay [5] and in assay [9] were 64 µg/mL (≈ 122 µM) and 0.06 µg/mL (≈ 0.115 µM), respectively. Further, the MIC90 in assay [6] was 128 µg/mL (≈ 245 µM); in assay [10], 0.06 µg/mL (≈ 0.115 µM).

Take `COC(=O)c1cc2cc3c(c(O)c2c(=O)o1)OC1(Cc2c(O)c4c(c(O)c2O1)C(=O)C(OC)=CC4=O)CC3O` (stereo not given): the MIC in assay [1] is 0.25 µg/mL (≈ 0.464 µM); in assay [3], 1 µg/mL (≈ 1.86 µM); in assay [25] it was 0.25 µg/mL (≈ 0.464 µM); in assay [8], 0.06 µg/mL (≈ 0.111 µM); in assay [11] it was 8 µg/mL (≈ 14.9 µM); in assay [12], 0.03 µg/mL (≈ 0.0557 µM). In addition, the MIC was 0.06 µg/mL (≈ 0.111 µM) in assay [13]; greater than 128 µg/mL in assay [14]; 0.03 µg/mL (≈ 0.0557 µM) in assay [15]; 8 µg/mL (≈ 14.9 µM) in [16]; 0.03 µg/mL (≈ 0.0557 µM) in assay [17]; 0.06 µg/mL (≈ 0.111 µM) in [26]. In addition, the MIC in assay [19] was determined as 0.03 µg/mL (≈ 0.0557 µM); in assay [20], 0.06 µg/mL (≈ 0.111 µM); in [21], 0.25 µg/mL (≈ 0.464 µM); in [22], 8 µg/mL (≈ 14.9 µM); in assay [23] it was 32 µg/mL (≈ 59.4 µM); in assay [27] it was 128 µg/mL (≈ 238 µM). The MIC in [24] was 0.03 µg/mL (≈ 0.0557 µM). Also, the MIC50 in assay [5] worked out at 1 µg/mL (≈ 1.86 µM); in assay [9], 8 µg/mL (≈ 14.9 µM). In addition, the MIC90 is 2 µg/mL (≈ 3.71 µM) in assay [6] and 8 µg/mL (≈ 14.9 µM) in [10].

In the case of `COC(=O)c1cc2cc3c(c(O)c2c(=O)o1)OC1(CC2=C(O1)C(=O)c1c(O)c(NCCN(C)C)cc(O)c1C2=O)CC3O` (stereo not given), the MIC in assay [1] was found to be 0.5 µg/mL (≈ 0.841 µM); in [3] it was 64 µg/mL (≈ 108 µM); in assay [11] it was 16 µg/mL (≈ 26.9 µM); in assay [14] it was 128 µg/mL (≈ 215 µM); in assay [15] it was 0.06 µg/mL (≈ 0.101 µM); in [28], 0.25 µg/mL (≈ 0.421 µM). Also, the MIC in assay [17] was 0.13 µg/mL (≈ 0.219 µM); in [18], 0.13 µg/mL (≈ 0.219 µM); in [19] it was 0.5 µg/mL (≈ 0.841 µM); in assay [20], 0.06 µg/mL (≈ 0.101 µM); in [29], 128 µg/mL (≈ 215 µM); in [23], 128 µg/mL (≈ 215 µM).

In the case of `COC(=O)c1cc2cc3c(c(O)c2c(=O)o1)OC1(CC2=C(O1)C(=O)c1c(O)c(NCCO)cc(O)c1C2=O)CC3O` (stereo not given), the MIC in assay [1] was 0.13 µg/mL (≈ 0.229 µM); in assay [30] it was greater than 128 µg/mL; in assay [8], 0.06 µg/mL (≈ 0.106 µM); in assay [11], greater than 128 µg/mL; in assay [12] it was 0.06 µg/mL (≈ 0.106 µM); in [13] it was 0.03 µg/mL (≈ 0.0529 µM). In addition, the MIC in assay [14] is greater than 128 µg/mL; in assay [15], 0.004 µg/mL (≈ 0.00705 µM); in assay [16], 1 µg/mL (≈ 1.76 µM); in assay [17] it was 0.06 µg/mL (≈ 0.106 µM); in assay [18], 0.13 µg/mL (≈ 0.229 µM); in [19], 0.13 µg/mL (≈ 0.229 µM). The MIC in assay [20] was 0.016 µg/mL (≈ 0.0282 µM); in assay [21] it was 0.03 µg/mL (≈ 0.0529 µM); in assay [23] it was greater than 128 µg/mL; in assay [24], 0.06 µg/mL (≈ 0.106 µM).

These data come from ChEMBL document CHEMBL1130340, “Semisynthetic derivatives of purpuromycin as potential topical agents for vaginal infections” (1997).
